Experimental data from ChEMBL document CHEMBL2331511, “Novel soluble myeloid cell leukemia sequence 1 (Mcl-1) inhibitor (E,E)-2-(benzylaminocarbonyl)-3-styrylacrylonitrile (4g) developed using a fragment-based approach” (Eur J Med Chem, 2013).
pIC50, pKd, pKi: −log10 of the molar value. Values after ≈ are worked out from the molar mass of the structure shown. Active and inactive are the calls of the source. The rule behind the calls is not given here.

How the values were obtained:
[1] = molecular target: Bcl-2-like protein 1 (Homo sapiens, UniProt Q07817); assay: Binding affinity to Bcl-xL (unknown origin)
Chain of Bcl-2-like protein 1 (Q07817 whole entry): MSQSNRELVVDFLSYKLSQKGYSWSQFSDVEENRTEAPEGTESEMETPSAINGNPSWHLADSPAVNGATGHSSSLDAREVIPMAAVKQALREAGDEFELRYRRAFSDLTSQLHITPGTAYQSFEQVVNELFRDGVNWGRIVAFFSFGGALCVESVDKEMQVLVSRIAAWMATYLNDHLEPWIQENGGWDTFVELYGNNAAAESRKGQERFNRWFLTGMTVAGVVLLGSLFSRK

[2] = molecular target: T1, Induced myeloid leukemia cell differentiation protein Mcl-1 (Homo sapiens, UniProt Q07820); assay: Binding affinity to his-tagged Mcl-1 (unknown origin) expressed in Escherichia coli BL21 (DE3) cells by ITC analysis; settings: for pKd: read-out: Kd; for Kd: read-out: pKd (converted)
T1 sequence (Q07820 whole entry): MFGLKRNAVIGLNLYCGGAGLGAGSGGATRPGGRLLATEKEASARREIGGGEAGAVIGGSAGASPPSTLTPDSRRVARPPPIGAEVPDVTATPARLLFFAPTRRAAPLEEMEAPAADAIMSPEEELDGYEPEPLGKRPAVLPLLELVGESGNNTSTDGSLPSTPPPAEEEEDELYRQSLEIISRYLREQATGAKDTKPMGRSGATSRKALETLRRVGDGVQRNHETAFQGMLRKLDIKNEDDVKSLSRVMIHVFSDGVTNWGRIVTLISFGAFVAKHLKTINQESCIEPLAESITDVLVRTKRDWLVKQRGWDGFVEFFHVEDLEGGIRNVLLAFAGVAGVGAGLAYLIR
How it was run: (§1)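 Isothermal titration calorimetry at 25 °C in 20 mM Tris pH 8.0, 150 mM NaCl, 1% DMSO; twelve 3 μL injections of 300 μM ligand into 30 μM protein. Heats corrected against buffer-only titrations run the same way, and Kd obtained by integrating the raw data and fitting to a one-site model.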

[3] = molecular target: Induced myeloid leukemia cell differentiation protein Mcl-1 (Homo sapiens, UniProt Q07820, R263A); assay: Binding affinity to his-tagged Mcl-1 R263A mutant (unknown origin) expressed in Escherichia coli BL21 (DE3) cells by ITC analysis; how it was run: as §1
Chain of Induced myeloid leukemia cell differentiation protein Mcl-1 (Homo sapiens, UniProt Q07820, R263A) (Q07820 whole entry R263A): as the sequence (Q07820 whole entry) above, with R263A counted along it

[4] = tested on: NCI-H23; assay: Ratio of IC50 for human HL60 cells to IC50 for human NCI-H23 cells; format: functional
[5] = Solubility of the compound in 9:1 ratio of water:ethanol by HPLC analysis; format: physicochemical; settings: 9:1 water:ethanol
[6] = Solubility of the compound in 100 % ethanol by HPLC analysis; format: physicochemical
[7] = molecular target: T1, Induced myeloid leukemia cell differentiation protein Mcl-1; assay: Binding affinity to Mcl-1 (unknown origin) by two-dimensional [15N/1H] NMR analysis
[8] = molecular target: Apoptosis regulator Bcl-2 (Homo sapiens) (UniProt P10415); assay: Binding affinity to recombinant human Bcl-2
Chain of Apoptosis regulator Bcl-2 (Homo sapiens) (P10415 whole entry): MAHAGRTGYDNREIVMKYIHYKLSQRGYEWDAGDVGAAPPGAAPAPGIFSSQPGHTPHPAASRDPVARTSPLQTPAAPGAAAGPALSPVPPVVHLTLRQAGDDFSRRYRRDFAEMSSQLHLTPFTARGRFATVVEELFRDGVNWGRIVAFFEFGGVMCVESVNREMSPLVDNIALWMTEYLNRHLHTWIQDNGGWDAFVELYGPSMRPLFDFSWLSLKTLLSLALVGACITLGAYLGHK

[9] = tested on: NCI-H23; assay: Induction of apoptosis in human NCI-H23 cells after 48 hrs by annexin V flow cytometry; format: functional, cell-based; settings: NCI-H23, 48 h
How it was run: (§2)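 Cells exposed to graded concentrations of ligand for 48 h; percentage of apoptotic cells measured by Annexin V flow cytometry, and IC50 taken from the concentration–response.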

[10] = tested on: H22; assay: Induction of apoptosis in mouse H22 cells after 48 hrs by annexin V flow cytometry; format: functional, cell-based; settings: H22, 48 h; how it was run: as §2
[11] = tested on: MCF7; assay: Induction of apoptosis in human MCF7 cells after 48 hrs by annexin V flow cytometry; format: functional, cell-based; settings: MCF7, 48 h; how it was run: as §2
[12] = tested on: HL-60; assay: Induction of apoptosis in human HL60 cells after 48 hrs by annexin V flow cytometry; format: functional, cell-based; settings: HL-60, 48 h; how it was run: as §2

| pKd [2] | Kd [2] [µM] | Compound | also measured |
| --- | --- | --- | --- |
|  |  | NC(=O)c1ccccc1C(=O)c1ccc(Sc2ccc(Cl)cc2)c([N+](=O)[O-])c1 | pKi [1]: 6.30 |
| 5.37 | 4.27 | N#CC(C#N)=c1c(=O)c2cccc3c(Oc4ccc(Cl)cc4)ccc1c32 |  |
|  |  | O=C(Nc1cc(S(=O)(=O)c2ccc(Cl)cc2)ccc1Cl)c1cc(Cl)cc(Br)c1O | pKi [1]: 5.39 |
| 5.31 | 4.9 | COc1ccc(Oc2ccc3c(=C(C#N)C#N)c(=O)c4cccc2c43)cc1 |  |
| 6.80 | 0.158 | N#C/C(=C\C=C\c1ccccc1)C(=O)NCc1ccccc1 | Ratio IC50 [4]: 100; solubility [5]: 200 µg/mL; solubility [6]: 4000 µg/mL (≈ 13.9 mM); pKd [3]: 5.17; Activity [7]: Active; Activity [8]: inactive; pIC50 [9]: 6.42; pIC50 [10]: 5.49; pIC50 [11]: 5.27; pIC50 [12]: 4.33 |
| 5.74 | 1.82 | N#CC1=C2C(=NC1=O)c1cccc3cccc2c13 |  |
| 5.18 | 6.61 | CCNC(=O)CC#N |  |
| 5.97 | 1.07 | N#C/C(=C\C=C\c1ccccc1)C(N)=O | pKd [3]: 4.34 |
| 5.37 | 4.27 | CCCNC(=O)CC#N |  |
|  |  | N#Cc1c(-c2ccc3c(c2)OCO3)cc(-c2ccccc2O)[nH]c1=O | pKi [1]: 5.29 |
| 5.08 | 8.32 | CNC(=O)CC#N |  |
| 5.66 | 2.19 | N#C/C(=C\c1ccccc1)C(N)=O |  |
| 5.84 | 1.45 | CCC(C)(C)c1ccc(Oc2ccc3c(=C(C#N)C#N)c(=O)c4cccc2c43)cc1 |  |
| 5.80 | 1.58 | N#CCC(=O)NCc1ccccc1 | pKd [3]: 4.04 |
| 4.28 | 52.5 | N#CC(C#N)=c1c(=O)c2cccc3cccc1c32 | pKd [3]: 4.29 |
|  |  | CCCC(CSc1ccccc1)Nc1ccc(S(=O)(=O)NC(=O)c2ccc(N3CCN(Cc4ccccc4-c4ccc(Cl)cc4)CC3)cc2)cc1[N+](=O)[O-] (configuration not stated) | pKi [1]: 7.68 |
| 5.43 | 3.72 | CC(C)c1ccc(Oc2ccc3c(=C(C#N)C#N)c(=O)c4cccc2c43)cc1 |  |
|  |  | COC1=CC(c2cc3ccccc3[nH]2)=N/C1=C/c1[nH]cc(C)c1C | pKi [1]: 5.33 |

| Compound | pKd [2] | Kd [2] [µM] | also measured |
| --- | --- | --- | --- |
| Cc1cc2c(C(C)C)c(O)c(O)c(C=O)c2c(O)c1-c1c(C)cc2c(C(C)C)c(O)c(O)c(C=O)c2c1O [GOSSYPOL] | 5.58 | 2.63 |  |
| N#CCC(N)=O [CYANOACETAMIDE] | 4.87 | 13.5 | pKd [3]: < 3.00 |
| O=C1C(=O)c2cccc3cccc1c23 [ACENAPHTHOQUINONE] | 3.49 | 324 |  |
| C1CSCCN1 [THIOMORPHOLINE] | < 3.00 |  |  |
